The record followed here is article PMC2714051 (European journal of medicinal chemistry, 2008).

In test [1] the test system is bovine brain tubulin. As to the kind of experiment: [3H]colchicine binding to tubulin. The following applies: 1 μM drug; 1.0 μM tubulin, 5.0 μM [3H]colchicine, 10 min 37 °C.
The subject of test [2] is MCF-7 human breast cancer cells. Kind of test: MCF-7 cell growth, sulforhodamine B. The test is classed as cell-based.
Test [3] concerns SF-295 (glyoblastoma). Kind of test: MTT cytotoxicity assay, SF-295. The test is classed as cell-based. As to conditions: Homo sapiens, SF-295, 72 h, read-out: Cytotoxic activity IC50. The method, boiled down:
(§1)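 Test compounds at 0.0009–5 µg/mL were incubated with the human tumour cells for 72 h. Growth was read by the cells' reduction of yellow MTT to blue formazan.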

Test [4] deals with MDA/MB-435 (breast). As to the kind of experiment: MTT cytotoxicity assay, MDA/MB-435. The test is classed as cell-based. As to conditions: Homo sapiens, MDA-MB-435, 72 h, read-out: Cytotoxic activity IC50. The method, boiled down: as §1
On the technique in general: Tetrazolium dyes change colour on reduction, which living cells bring about.

In test [5] the test system is HL-60 (leukemia). Kind of test: MTT cytotoxicity assay, HL-60. The test is classed as cell-based. As to conditions: Homo sapiens, HL-60, 72 h, read-out: Cytotoxic activity IC50. The method, boiled down:
as §1

Test [6] concerns HCT-8 (colon). As to the kind of experiment: MTT cytotoxicity assay, HCT-8. The test is classed as cell-based. As to conditions: Homo sapiens, HCT-8, 72 h, read-out: Cytotoxic activity IC50. The method, boiled down:
as §1

Molecules are shown by their SMILES. Values after ≈ are worked out from the molar mass of the structure shown.

Regarding `COc1ccc(/C=C\c2cc(OC)c(OC)c(OC)c2)cc1O` [CA4, combretastatin A-4, reference compound], in test [1], the “Colchicine binding % inhibition ± SD” value was found to be 85 ± 5%. For the same molecule, the 50% inhibitory concentration (IC50) (as a rule, the concentration that gives 50% inhibition) in test [2] (Homo sapiens, MCF7, 48 h, read-out: MCF-7 cell growth IC50 ± SD) turned out to be 1.4 ± 0.1 nM.

Regarding `COc1ccc(Sc2cc(OC)c(OC)c(OC)c2)cc1` [compound 1, 1,2,3-trimethoxy-5-[(4-methoxyphenyl)thio]benzene], the IC50 worked out at 0.01 µg/mL (≈ 0.0326 µM) in test [3], 0.001 µg/mL (≈ 0.00326 µM) in test [4], 0.001 µg/mL (≈ 0.00326 µM) in test [5] and 0.01 µg/mL (≈ 0.0326 µM) in test [6]. The “Fold less active than CA4 as an inhibitor of MCF-7 cell growth” value in test [2] (in comparison with CA4) is listed as “about 10 fold”.

Take `COc1ccc([S+]([O-])c2cc(OC)c(OC)c(OC)c2)cc1` (stereo not drawn) [compound 2, 1,2,3-trimethoxy-5[(4-methoxyphenyl)sulfinyl]benzene]: the IC50 in test [3] came to 0.47 µg/mL (≈ 1.46 µM); in test [4], 0.09 µg/mL (≈ 0.279 µM); in test [5], 0.11 µg/mL (≈ 0.341 µM); in test [6], 0.15 µg/mL (≈ 0.465 µM).

As to `COc1ccc(S(=O)(=O)c2cc(OC)c(OC)c(OC)c2)cc1` [compound 3, 1,2,3-trimethoxy-5[(4-methoxyphenyl)sulfonyl]benzene], the IC50 was determined as 2.61 µg/mL (≈ 7.71 µM) in test [3], 0.75 µg/mL (≈ 2.22 µM) in test [4], 1.53 µg/mL (≈ 4.52 µM) in test [5] and 3.95 µg/mL (≈ 11.7 µM) in test [6].
